# Positions count from the first letter of the chain named.
# Key:
# Conditions in all cases: stereoisomer not certain
# [1] = biological target: T1, UniProt Q7TR71
# T1 sequence (whole entry): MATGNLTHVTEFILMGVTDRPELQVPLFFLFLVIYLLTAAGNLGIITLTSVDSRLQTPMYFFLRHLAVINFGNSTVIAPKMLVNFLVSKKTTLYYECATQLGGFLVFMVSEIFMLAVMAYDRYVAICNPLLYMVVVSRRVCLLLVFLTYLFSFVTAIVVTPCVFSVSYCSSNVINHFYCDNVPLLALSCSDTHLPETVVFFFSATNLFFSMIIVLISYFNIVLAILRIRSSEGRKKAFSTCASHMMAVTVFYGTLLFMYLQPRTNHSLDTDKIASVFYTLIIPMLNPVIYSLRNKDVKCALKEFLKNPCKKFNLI
# Method in brief: (§1)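 Each entry records the cell line, G-protein, co-transfected protein and tags used. Methods varied with the source, often transient luciferase assays in mammalian cell lines. A receptor–molecule pair is called responsive (active) if the original authors judged its signal statistically different from baseline and non-responsive (inactive) otherwise.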
# [2] = biological target: T2, UniProt Q7TR79
# T2 sequence (whole entry): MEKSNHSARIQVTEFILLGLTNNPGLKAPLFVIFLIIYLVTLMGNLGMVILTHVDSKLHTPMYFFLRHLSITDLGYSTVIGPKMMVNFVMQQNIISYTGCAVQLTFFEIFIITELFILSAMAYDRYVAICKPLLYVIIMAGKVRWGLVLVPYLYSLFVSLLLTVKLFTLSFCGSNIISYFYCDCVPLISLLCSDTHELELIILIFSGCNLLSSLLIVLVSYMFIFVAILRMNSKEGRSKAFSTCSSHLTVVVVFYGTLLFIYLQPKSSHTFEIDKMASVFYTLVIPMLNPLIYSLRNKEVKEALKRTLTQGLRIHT
# Method in brief: as §1
# [3] = biological target: T3, UniProt Q7TRA3
# T3 sequence (whole entry): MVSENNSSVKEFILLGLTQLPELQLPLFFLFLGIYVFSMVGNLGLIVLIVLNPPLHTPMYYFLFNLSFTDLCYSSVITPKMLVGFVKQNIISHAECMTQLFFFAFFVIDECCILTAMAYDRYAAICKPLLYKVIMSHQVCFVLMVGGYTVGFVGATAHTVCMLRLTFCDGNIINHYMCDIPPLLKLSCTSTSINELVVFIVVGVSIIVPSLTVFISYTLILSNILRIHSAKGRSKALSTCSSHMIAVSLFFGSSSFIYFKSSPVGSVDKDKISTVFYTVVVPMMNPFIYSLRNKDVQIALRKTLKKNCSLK
# Method in brief: as §1
# [4] = biological target: T4, UniProt Q7TRE4
# T4 sequence (whole entry): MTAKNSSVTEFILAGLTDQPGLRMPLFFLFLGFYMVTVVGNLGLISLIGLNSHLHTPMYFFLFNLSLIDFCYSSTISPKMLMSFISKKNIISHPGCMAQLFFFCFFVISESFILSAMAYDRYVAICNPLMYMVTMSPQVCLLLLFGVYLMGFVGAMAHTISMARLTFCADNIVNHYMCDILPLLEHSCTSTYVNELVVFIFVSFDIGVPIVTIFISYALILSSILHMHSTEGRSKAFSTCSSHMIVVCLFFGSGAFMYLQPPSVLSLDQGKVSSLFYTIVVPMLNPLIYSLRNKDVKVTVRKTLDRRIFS
# Method in brief: as §1
# [5] = biological target: T5, UniProt Q7TRW1
# T5 sequence (whole entry): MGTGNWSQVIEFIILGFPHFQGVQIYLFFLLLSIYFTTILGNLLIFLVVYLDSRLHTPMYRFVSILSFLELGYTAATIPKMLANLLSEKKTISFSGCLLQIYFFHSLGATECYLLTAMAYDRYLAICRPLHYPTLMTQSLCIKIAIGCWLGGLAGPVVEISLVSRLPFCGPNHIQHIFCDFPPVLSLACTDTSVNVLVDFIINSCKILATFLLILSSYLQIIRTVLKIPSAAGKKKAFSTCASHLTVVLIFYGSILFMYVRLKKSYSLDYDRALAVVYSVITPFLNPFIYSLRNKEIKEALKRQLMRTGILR
# Method in brief: as §1
# [6] = biological target: T6, UniProt Q7TRX0
# T6 sequence (whole entry): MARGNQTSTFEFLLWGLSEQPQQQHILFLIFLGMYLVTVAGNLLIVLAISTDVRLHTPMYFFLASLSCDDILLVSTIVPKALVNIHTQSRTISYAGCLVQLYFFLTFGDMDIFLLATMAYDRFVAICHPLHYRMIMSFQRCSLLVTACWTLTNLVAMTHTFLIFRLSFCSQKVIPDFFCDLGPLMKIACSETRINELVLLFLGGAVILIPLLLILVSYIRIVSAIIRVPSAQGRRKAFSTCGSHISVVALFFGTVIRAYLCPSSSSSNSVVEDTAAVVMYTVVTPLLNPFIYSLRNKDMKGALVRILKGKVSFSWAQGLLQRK
# Method in brief: as §1
# [7] = biological target: T7, UniProt Q8VEU7
# T7 sequence (whole entry): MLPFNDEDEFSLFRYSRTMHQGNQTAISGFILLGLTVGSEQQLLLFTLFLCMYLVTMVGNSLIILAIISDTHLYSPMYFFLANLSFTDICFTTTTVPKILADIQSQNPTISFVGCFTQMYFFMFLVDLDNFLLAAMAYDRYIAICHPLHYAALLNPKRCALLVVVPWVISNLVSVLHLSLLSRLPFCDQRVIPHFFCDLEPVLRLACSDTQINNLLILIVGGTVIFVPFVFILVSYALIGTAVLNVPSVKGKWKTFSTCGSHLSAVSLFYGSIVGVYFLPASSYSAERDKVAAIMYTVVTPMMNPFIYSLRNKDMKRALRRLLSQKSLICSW
# Method in brief: as §1
# [8] = biological target: T8, UniProt Q8VF05
# T8 sequence (whole entry): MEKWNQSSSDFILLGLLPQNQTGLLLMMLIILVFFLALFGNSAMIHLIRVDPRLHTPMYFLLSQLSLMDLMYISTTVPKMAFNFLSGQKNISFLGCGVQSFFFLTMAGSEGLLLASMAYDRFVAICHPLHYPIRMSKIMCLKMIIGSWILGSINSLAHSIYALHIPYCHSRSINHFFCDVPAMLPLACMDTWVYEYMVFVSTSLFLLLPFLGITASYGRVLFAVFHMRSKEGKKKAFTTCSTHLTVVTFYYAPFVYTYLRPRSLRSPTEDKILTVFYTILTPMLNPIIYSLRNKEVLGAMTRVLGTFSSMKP
# Method in brief: as §1
# [9] = biological target: T9, UniProt Q7TRA1
# T9 sequence (whole entry): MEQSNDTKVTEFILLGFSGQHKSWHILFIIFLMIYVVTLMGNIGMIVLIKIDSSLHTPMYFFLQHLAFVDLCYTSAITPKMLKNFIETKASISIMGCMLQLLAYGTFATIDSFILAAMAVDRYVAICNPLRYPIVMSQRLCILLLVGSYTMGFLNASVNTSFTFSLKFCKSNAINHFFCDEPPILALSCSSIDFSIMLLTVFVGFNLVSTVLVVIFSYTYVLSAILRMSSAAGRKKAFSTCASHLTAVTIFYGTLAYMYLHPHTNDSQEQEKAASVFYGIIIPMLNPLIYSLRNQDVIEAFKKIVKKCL
# Method in brief: as §1
# [10] = biological target: T10, UniProt Q7TRA2
# T10 sequence (whole entry): T9 sequence (whole entry) with S18A, I86T, I94F, M95I, S112C, V208L, T219I, V221I, V305A
# Method in brief: as §1
# [11] = biological target: T11, UniProt Q7TRM0
# T11 sequence (whole entry): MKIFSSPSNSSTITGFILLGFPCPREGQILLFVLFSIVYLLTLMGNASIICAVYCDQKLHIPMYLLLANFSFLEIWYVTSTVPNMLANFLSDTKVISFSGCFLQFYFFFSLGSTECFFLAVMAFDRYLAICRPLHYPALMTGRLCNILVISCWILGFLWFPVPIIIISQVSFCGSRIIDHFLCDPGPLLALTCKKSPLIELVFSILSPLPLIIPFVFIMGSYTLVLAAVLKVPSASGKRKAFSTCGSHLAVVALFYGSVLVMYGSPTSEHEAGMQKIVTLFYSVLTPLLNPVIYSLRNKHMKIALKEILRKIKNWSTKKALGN
# Method in brief: as §1
# [12] = biological target: T12, UniProt Q7TRN9
# T12 sequence (whole entry): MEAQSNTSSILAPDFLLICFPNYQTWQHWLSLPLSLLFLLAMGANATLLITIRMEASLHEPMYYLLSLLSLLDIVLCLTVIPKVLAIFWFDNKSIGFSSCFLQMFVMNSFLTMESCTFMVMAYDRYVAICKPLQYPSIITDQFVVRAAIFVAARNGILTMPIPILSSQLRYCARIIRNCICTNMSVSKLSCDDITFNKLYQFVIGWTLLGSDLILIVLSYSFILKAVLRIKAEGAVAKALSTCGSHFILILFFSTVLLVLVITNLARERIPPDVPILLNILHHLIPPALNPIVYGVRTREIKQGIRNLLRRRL
# Method in brief: as §1
# [13] = biological target: UniProt Q7TRR7
# Method in brief: as §1
# [14] = biological target: T13, UniProt Q7TRR8
# T13 sequence (whole entry): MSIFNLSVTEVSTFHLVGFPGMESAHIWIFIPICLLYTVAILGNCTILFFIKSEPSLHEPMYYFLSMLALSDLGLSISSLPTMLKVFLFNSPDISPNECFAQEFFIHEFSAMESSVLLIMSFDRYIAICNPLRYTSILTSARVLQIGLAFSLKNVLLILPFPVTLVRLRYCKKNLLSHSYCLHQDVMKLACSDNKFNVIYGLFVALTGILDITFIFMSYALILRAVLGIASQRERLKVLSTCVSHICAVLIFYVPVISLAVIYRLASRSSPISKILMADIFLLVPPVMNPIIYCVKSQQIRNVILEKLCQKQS
# Method in brief: as §1
# [15] = biological target: UniProt Q7TR75
# Method in brief: as §1
# [16] = biological target: UniProt Q7TRB8
# Method in brief: as §1
# [17] = biological target: UniProt Q7TS17
# Method in brief: as §1
# [18] = biological target: UniProt Q7TS37
# Method in brief: as §1
# [19] = biological target: UniProt Q7TS40
# Method in brief: as §1
# Sequence of UniProt Q7TR75 (Q7TR75 as listed by the source): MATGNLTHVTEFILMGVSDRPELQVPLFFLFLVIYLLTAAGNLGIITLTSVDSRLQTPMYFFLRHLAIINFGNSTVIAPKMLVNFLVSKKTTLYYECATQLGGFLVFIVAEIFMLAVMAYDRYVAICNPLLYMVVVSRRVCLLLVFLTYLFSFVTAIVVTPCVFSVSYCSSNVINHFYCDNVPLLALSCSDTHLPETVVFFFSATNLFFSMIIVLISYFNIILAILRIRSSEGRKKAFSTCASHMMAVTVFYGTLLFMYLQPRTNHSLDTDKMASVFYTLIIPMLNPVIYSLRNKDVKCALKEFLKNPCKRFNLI
# Sequence of UniProt Q7TRB8 (Q7TRB8 as listed by the source): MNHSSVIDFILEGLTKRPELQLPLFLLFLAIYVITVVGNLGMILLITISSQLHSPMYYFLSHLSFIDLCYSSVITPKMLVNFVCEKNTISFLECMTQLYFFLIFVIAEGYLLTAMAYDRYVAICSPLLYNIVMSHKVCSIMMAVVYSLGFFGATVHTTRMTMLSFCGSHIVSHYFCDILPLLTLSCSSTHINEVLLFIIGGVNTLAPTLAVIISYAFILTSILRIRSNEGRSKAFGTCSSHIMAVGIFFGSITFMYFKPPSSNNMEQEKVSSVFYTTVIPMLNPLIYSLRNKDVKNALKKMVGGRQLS
# Sequence of UniProt Q7TS40 (Q7TS40 as listed by the source): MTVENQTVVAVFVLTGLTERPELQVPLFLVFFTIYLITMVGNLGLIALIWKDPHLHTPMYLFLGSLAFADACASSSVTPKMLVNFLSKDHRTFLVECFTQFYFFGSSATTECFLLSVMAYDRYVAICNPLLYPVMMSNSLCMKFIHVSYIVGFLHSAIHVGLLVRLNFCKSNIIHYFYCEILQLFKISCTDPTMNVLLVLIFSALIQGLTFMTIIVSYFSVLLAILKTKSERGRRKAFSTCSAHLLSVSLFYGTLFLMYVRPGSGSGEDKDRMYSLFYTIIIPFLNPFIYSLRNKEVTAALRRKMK
# Sequence of UniProt Q7TS17 (Q7TS17 as listed by the source): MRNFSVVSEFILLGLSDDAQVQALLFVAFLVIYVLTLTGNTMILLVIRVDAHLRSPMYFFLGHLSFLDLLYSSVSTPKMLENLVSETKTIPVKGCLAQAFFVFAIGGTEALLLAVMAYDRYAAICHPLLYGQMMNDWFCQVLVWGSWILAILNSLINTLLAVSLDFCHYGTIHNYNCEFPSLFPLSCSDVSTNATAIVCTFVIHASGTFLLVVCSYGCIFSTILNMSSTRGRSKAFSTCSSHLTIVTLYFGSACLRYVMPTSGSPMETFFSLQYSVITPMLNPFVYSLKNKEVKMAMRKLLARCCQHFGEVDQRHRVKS
# Sequence of UniProt Q7TRR7 (Q7TRR7 as listed by the source): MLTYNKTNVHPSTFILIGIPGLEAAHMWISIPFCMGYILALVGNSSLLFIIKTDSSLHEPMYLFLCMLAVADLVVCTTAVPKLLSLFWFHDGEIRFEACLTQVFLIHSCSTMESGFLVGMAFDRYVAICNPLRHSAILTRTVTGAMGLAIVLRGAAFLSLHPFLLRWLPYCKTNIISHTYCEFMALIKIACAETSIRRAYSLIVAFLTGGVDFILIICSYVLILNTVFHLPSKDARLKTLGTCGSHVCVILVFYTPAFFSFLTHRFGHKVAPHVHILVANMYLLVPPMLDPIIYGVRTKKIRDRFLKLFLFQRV
# Sequence of UniProt Q7TS37 (Q7TS37 as listed by the source): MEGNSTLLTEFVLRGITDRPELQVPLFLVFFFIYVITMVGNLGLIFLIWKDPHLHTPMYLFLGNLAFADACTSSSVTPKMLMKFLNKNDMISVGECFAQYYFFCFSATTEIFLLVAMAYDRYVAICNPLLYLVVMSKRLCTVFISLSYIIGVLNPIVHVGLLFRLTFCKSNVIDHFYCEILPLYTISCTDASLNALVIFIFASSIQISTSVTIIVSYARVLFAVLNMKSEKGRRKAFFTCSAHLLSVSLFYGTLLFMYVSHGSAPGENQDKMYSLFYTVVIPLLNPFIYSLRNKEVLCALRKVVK
Compound,odorant receptor agonist call [1],odorant receptor agonist call [2],odorant receptor agonist call [3],odorant receptor agonist call [4],odorant receptor agonist call [5],odorant receptor agonist call [6],odorant receptor agonist call [7],odorant receptor agonist call [8],odorant receptor agonist call [9],odorant receptor agonist call [10],odorant receptor agonist call [11],odorant receptor agonist call [12],odorant receptor agonist call [13],odorant receptor agonist call [14],odorant receptor agonist call [15],odorant receptor agonist call [16],odorant receptor agonist call [17],odorant receptor agonist call [18],odorant receptor agonist call [19]
C=CCOC(=O)CCCCCC,inactive,inactive,inactive,inactive,inactive,inactive,inactive,inactive,,,,,,,,,,,
CCCCCCCCC(=O)O,inactive,inactive,inactive,inactive,inactive,inactive,inactive,inactive,active,active,inactive,active,inactive,active,,,,,
CCCCCCCCCO,inactive,inactive,inactive,inactive,inactive,inactive,inactive,inactive,,,inactive,active,,inactive,,,,,
CCC(=O)O,inactive,inactive,inactive,inactive,inactive,inactive,inactive,inactive,,,,,,,,,,,
COc1cc(C(=O)O)ccc1O,inactive,inactive,inactive,inactive,inactive,inactive,inactive,inactive,,,,,,,,,,,
O=c1ccc2ccccc2o1,active,,active,active,inactive,,inactive,inactive,inactive,inactive,,,,,active,active,active,active,inactive
CCCCCC1=C(C)CCC1=O,inactive,inactive,inactive,inactive,inactive,inactive,inactive,active,,,,,,,,,,,
CC(=O)Oc1ccccc1,inactive,inactive,inactive,inactive,inactive,inactive,inactive,inactive,,,,,,,,,,,
CCCCCC=O,inactive,inactive,inactive,inactive,inactive,inactive,inactive,active,,,,,,,,,,,

# Reference: the M2OR odorant receptor database
